# Measured values as given in ChEMBL document CHEMBL1138564, “Microwave-induced synthesis and anti-microbial activities of 7,10,11,12-tetrahydrobenzo[c]acridin-8(9H)-one derivatives” (2009).
# Calls of active or inactive are those of the source. No cut-off for these calls is given here.
# What was measured:
# Lipomyces lipofer = assay: Antimicrobial activity against Lipomyces lipofer NCIM 3252 at 500 ug/disk after 72 hrs by disk diffusion method; format: functional
# Summary of the method: (§1)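 Disc diffusion on Sabouraud's dextrose agar. 100 µl of fungal suspension at 10⁶ CFU/ml is spread on the plate. Discs carry test compounds at two loadings in DMSO; DMSO alone is the negative control. Clotrimazole disc is the positive reference. Plates are incubated at 27 °C for 72 h, and the zone of inhibition diameter is measured.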
# Proteus vulgaris [1] = assay: Antimicrobial activity against Proteus vulgaris NCIM 2027 at 1000 ug/disk after 24 hrs by disk diffusion method; format: functional
# Summary of the method: (§2)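 Disc diffusion on Mueller–Hinton agar. 100 µl of bacterial suspension at 10⁸ CFU/ml is spread on the plate. Discs carry test compounds at two loadings, dissolved in DMSO; DMSO alone serves as negative control. Ofloxacin disc is the positive reference. Plates are incubated at 37 °C for 24 h, and the inhibition zone diameter is measured.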
# Proteus vulgaris [2] = assay: Antimicrobial activity against Proteus vulgaris NCIM 2027 at 500 ug/disk after 24 hrs by disk diffusion method; format: functional; summary of the method: as §2
# Klebsiella aerogenes [3] = assay: Antimicrobial activity against Klebsiella aerogenes NCIM 2239 at 1000 ug/disk after 24 hrs by disk diffusion method; format: functional; summary of the method: as §2
# Penicillium chrysogenum [4] = assay: Antimicrobial activity against Penicillium chrysogenum NCIM 707 at 500 ug/disk after 72 hrs by disk diffusion method; format: functional; summary of the method: as §1
# Aspergillus flavus [5] = assay: Antimicrobial activity against Aspergillus flavus NCIM 902 at 1000 ug/disk after 72 hrs by disk diffusion method; format: functional; conditions: NCIM 902, 72 h, read-out: DIZ; summary of the method: as §1
# Escherichia coli [6] = assay: Antimicrobial activity against Escherichia coli NCIM 2065 after 24 hrs by serial dilution method; format: functional; conditions: NCIM 2065, 24 h
# Summary of the method: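 Broth dilution MIC in nutrient broth, run only for organisms found sensitive in disc diffusion. Compounds are two-fold serially diluted in 1 ml sterile broth per tube, spanning 3.9 to 1000. Inoculated tubes are incubated at 37 °C for 24 h.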
# Bacillus cereus [7] = assay: Antimicrobial activity against Bacillus cereus NCIM 2155 at 1000 ug/disk after 24 hrs by disk diffusion method; format: functional; conditions: NCIM 2155, 24 h, read-out: DIZ; summary of the method: as §2
# Aspergillus parasiticus [8] = assay: Antimicrobial activity against Aspergillus parasiticus NCIM 904 at 500 ug/disk after 72 hrs by disk diffusion method; format: functional; conditions: NCIM 904, 72 h, read-out: DIZ; summary of the method: as §1
# [9] = tested on: Rhodococcus corynebacterioides; assay: Antimicrobial activity against Corynebacterium rubrum NCIM 2252 at 1000 ug/disk after 24 hrs by disk diffusion method; format: functional; conditions: Rhodococcoides corynebacterioides; summary of the method: as §2
# Trichoderma viride [10] = assay: Antimicrobial activity against Trichoderma viride NCIM 1195 after 72 hrs by serial dilution method; format: functional; conditions: NCIM 1195, 72 h
# Summary of the method: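 MIC by broth dilution in Sabouraud's dextrose broth, run only on fungi found sensitive in the disc assay. Twofold serial dilutions were made in 1 ml broth per tube, covering 3.9 to 1000. Inoculated tubes were incubated at 27 °C for 72 h.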
# Staphylococcus = assay: Antimicrobial activity against Staphylococcus albus NCIM 2178 at 1000 ug/disk after 24 hrs by disk diffusion method; format: functional
# Summary of the method: (§3)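 Disc diffusion. 100 µl of bacterial suspension at 10⁸ CFU/ml was spread on Mueller–Hinton agar. Discs loaded with test compound dissolved in DMSO were placed on the lawn, with a DMSO-only disc as negative control. Plates were incubated at 37 °C for 24 h, and the inhibition zone diameter was measured.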
# Trichoderma viride [11] = assay: Antimicrobial activity against Trichoderma viride NCIM 1195 at 500 ug/disk after 72 hrs by disk diffusion method; format: functional; conditions: NCIM 1195, 72 h, read-out: DIZ
# Summary of the method: (§4)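 Fungal disc diffusion. 100 µl of suspension at 10⁶ CFU/ml was spread on Sabouraud's dextrose agar. Discs carrying test compound in DMSO were applied, with a DMSO-only disc as negative control. Plates were incubated at 27 °C for 72 h, and the zone of inhibition diameter was measured.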
# Rhodotorula mucilaginosa [12] = assay: Antimicrobial activity against Rhodotorula rubra NCIM 3174 at 500 ug/disk after 72 hrs by disk diffusion method; format: functional; conditions: NCIM 3174, 72 h, read-out: DIZ; summary of the method: as §4
# Penicillium chrysogenum [13] = assay: Antimicrobial activity against Penicillium chrysogenum NCIM 707 at 1000 ug/disk after 72 hrs by disk diffusion method; format: functional; summary of the method: as §1
# Trichoderma viride [14] = assay: Antimicrobial activity against Trichoderma viride NCIM 1195 at 1000 ug/disk after 72 hrs by disk diffusion method; format: functional; conditions: NCIM 1195, 72 h, read-out: DIZ; summary of the method: as §4
# Aspergillus flavus [15] = assay: Antimicrobial activity against Aspergillus flavus NCIM 902 at 500 ug/disk after 72 hrs by disk diffusion method; format: functional; conditions: NCIM 902, 72 h, read-out: DIZ; summary of the method: as §1
# Pseudomonas aeruginosa [16] = assay: Antimicrobial activity against Pseudomonas aeruginosa NCIM 2200 at 1000 ug/disk after 24 hrs by disk diffusion method; format: functional; summary of the method: as §2
# Rhodotorula mucilaginosa [17] = assay: Antimicrobial activity against Rhodotorula rubra NCIM 3174 at 1000 ug/disk after 72 hrs by disk diffusion method; format: functional; conditions: NCIM 3174, 72 h, read-out: DIZ; summary of the method: as §4
# Bacillus cereus [18] = assay: Antimicrobial activity against Bacillus cereus NCIM 2155 at 500 ug/disk after 24 hrs by disk diffusion method; format: functional; conditions: NCIM 2155, 24 h, read-out: DIZ; summary of the method: as §2
# Aspergillus parasiticus [19] = assay: Antimicrobial activity against Aspergillus parasiticus NCIM 904 after 72 hrs by serial dilution method; format: functional; conditions: NCIM 904, 72 h
# Summary of the method: (§5)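 MIC by broth dilution in Sabouraud's dextrose broth, only for fungi sensitive in disc diffusion. Two-fold serial dilutions of compounds are made in 1 ml broth per tube, range 3.9 to 1000. Inoculated tubes are incubated at 27 °C for 72 h.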
# Aliivibrio fischeri [20] = assay: Antimicrobial activity against Vibrio fischeri NCIM 2154 at 1000 ug/disk after 24 hrs by disk diffusion method; format: functional; conditions: NCIM 2154, 24 h, read-out: DIZ; summary of the method: as §3
# Aspergillus fumigatus = assay: Antimicrobial activity against Aspergillus fumigatus NCIM 902 at 1000 ug/disk after 72 hrs by disk diffusion method; format: functional; conditions: NCIM 902, 72 h, read-out: DIZ; summary of the method: as §1
# [21] = tested on: Rhodococcus corynebacterioides; assay: Antimicrobial activity against Corynebacterium rubrum NCIM 2252 at 500 ug/disk after 24 hrs by disk diffusion method; format: functional; conditions: Rhodococcoides corynebacterioides; summary of the method: as §2
# Bacillus subtilis = assay: Antimicrobial activity against Bacillus subtilis NCIM 2063 at 500 ug/disk after 24 hrs by disk diffusion method; format: functional; summary of the method: as §2
# Salmonella typhimurium = assay: Antimicrobial activity against Salmonella Typhimurium NCIM 2501 at 1000 ug/disk after 24 hrs by disk diffusion method; format: functional, Salmonella enterica subsp. enterica serovar Typhimurium; conditions: Salmonella enterica, NCIM 2501, 24 h; read-out: DIZ; summary of the method: as §3
# Pseudomonas aeruginosa [22] = assay: Antimicrobial activity against Pseudomonas aeruginosa NCIM 2200 at 500 ug/disk after 24 hrs by disk diffusion method; format: functional; summary of the method: as §3
# Aliivibrio fischeri [23] = assay: Antimicrobial activity against Vibrio fischeri NCIM 2154 at 500 ug/disk after 24 hrs by disk diffusion method; format: functional; summary of the method: as §3
# Aspergillus flavus [24] = assay: Antimicrobial activity against Aspergillus flavus NCIM 902 after 72 hrs by serial dilution method; format: functional; conditions: NCIM 535, 72 h, in the assay text read “NCIM 535” for “NCIM 902”; summary of the method: as §5
# Escherichia coli [25] = assay: Antimicrobial activity against Escherichia coli NCIM 2065 at 500 ug/disk after 24 hrs by disk diffusion method; format: functional; conditions: NCIM 2065, 24 h, read-out: DIZ; summary of the method: as §2
# Escherichia coli [26] = assay: Antimicrobial activity against Escherichia coli NCIM 2065 at 1000 ug/disk after 24 hrs by disk diffusion method; format: functional; conditions: NCIM 2065, 24 h, read-out: DIZ; summary of the method: as §2
# Klebsiella aerogenes [27] = assay: Antimicrobial activity against Klebsiella aerogenes NCIM 2239 at 500 ug/disk after 24 hrs by disk diffusion method; format: functional; summary of the method: as §2
Compound,diameter of the inhibition zone (DIZ) (Lipomyces lipofer),diameter of the inhibition zone (DIZ) (Proteus vulgaris [1]),diameter of the inhibition zone (DIZ) (Proteus vulgaris [2]),zone of inhibition at 1000 µg/disc (Aspergillus flavus [5]) [mm],MIC (Escherichia coli [6]) [µg/mL],zone of inhibition at 1000 µg/disc (Bacillus cereus [7]) [mm],zone of inhibition at 500 µg/disc (Aspergillus parasiticus [8]) [mm],MIC (Trichoderma viride [10]) [µg/mL],diameter of the inhibition zone (DIZ) (Staphylococcus),zone of inhibition at 500 µg/disc (Trichoderma viride [11]) [mm],zone of inhibition at 500 µg/disc (Rhodotorula mucilaginosa [12]) [mm],zone of inhibition at 1000 µg/disc (Trichoderma viride [14]) [mm],zone of inhibition at 500 µg/disc (Aspergillus flavus [15]) [mm],diameter of the inhibition zone (DIZ) (Pseudomonas aeruginosa [16]),zone of inhibition at 1000 µg/disc (Rhodotorula mucilaginosa [17]) [mm],zone of inhibition at 500 µg/disc (Bacillus cereus [18]) [mm],MIC (Aspergillus parasiticus [19]) [µg/mL],zone of inhibition at 1000 µg/disc (Aliivibrio fischeri [20]) [mm],zone of inhibition at 1000 µg/disc (Aspergillus fumigatus) [mm],zone of inhibition at 1000 µg/disc (Salmonella typhimurium) [mm],further results
CC1(C)CC(=O)C2=C(C1)Nc1c(ccc3ccccc13)C2c1ccccc1 (centres undefined),inactive,inactive,inactive,10,62.5,12,7,31.2,inactive,9,10,12,9,inactive,12,9,62.5,8,10,10,"diameter of the inhibition zone (DIZ) (Klebsiella aerogenes [3]): inactive; diameter of the inhibition zone (DIZ) (Penicillium chrysogenum [4]): inactive; diameter of the inhibition zone (DIZ) [9]: inactive; diameter of the inhibition zone (DIZ) (Penicillium chrysogenum [13]): inactive; diameter of the inhibition zone (DIZ) [21]: inactive; zone of inhibition at 500 µg/disc (Bacillus subtilis; NCIM 2063, 24 h, read-out: DIZ): 8 mm; diameter of the inhibition zone (DIZ) (Pseudomonas aeruginosa [22]): inactive; diameter of the inhibition zone (DIZ) (Aliivibrio fischeri [23]): inactive; MIC (Aspergillus flavus [24]): 62.5 µg/mL; zone of inhibition at 500 µg/disc (Escherichia coli [25]): 7 mm; zone of inhibition at 1000 µg/disc (Escherichia coli [26]): 10 mm; diameter of the inhibition zone (DIZ) (Klebsiella aerogenes [27]): inactive"
CC1(C)CC(=O)C2=C(C1)Nc1c(ccc3ccccc13)C2c1cccc(Cl)c1 (centres undefined),inactive,inactive,inactive,10,125,10,11,15.6,inactive,10,7,13,9,inactive,9,9,31.2,9,9,10,"zone of inhibition at 1000 µg/disc (Klebsiella aerogenes [3]; NCIM 2239, 24 h, read-out: DIZ): 9 mm; zone of inhibition at 500 µg/disc (Penicillium chrysogenum [4]; NCIM 707, 72 h, read-out: DIZ): 7 mm; zone of inhibition at 1000 µg/disc ([9]; NCIM 2252, 24 h, read-out: DIZ): 8 mm; zone of inhibition at 1000 µg/disc (Penicillium chrysogenum [13]; NCIM 707, 72 h, read-out: DIZ): 10 mm; zone of inhibition at 500 µg/disc ([21]; NCIM 2252, 24 h, read-out: DIZ): 7 mm; diameter of the inhibition zone (DIZ) (Bacillus subtilis): inactive; diameter of the inhibition zone (DIZ) (Pseudomonas aeruginosa [22]): inactive; zone of inhibition at 500 µg/disc (Aliivibrio fischeri [23]; NCIM 2154, 24 h, read-out: DIZ): 7 mm; MIC (Aspergillus flavus [24]): 62.5 µg/mL; zone of inhibition at 500 µg/disc (Escherichia coli [25]): 7 mm; zone of inhibition at 1000 µg/disc (Escherichia coli [26]): 8 mm; diameter of the inhibition zone (DIZ) (Klebsiella aerogenes [27]): inactive"
